{
  "source": "ChEMBL document CHEMBL5303300",
  "about": "“EUbOPEN Chemogenomics Library - Multiplex” (2023)",
  "tested_on": "HEK-293T",
  "assay": "Multiplex assay against HEK293T",
  "format": "toxicity, cell-based",
  "settings": "human, number of replicates 2",
  "how_it_was_run": "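On a CQ1 microscope at 37°C and 5% CO2, live cells were imaged after compound addition. They had been stained at seeding with Hoechst33342, BioTracker Green Microtubule Cytoskeleton Dye, MitoTracker Red and Annexin V Alexa Fluor 680. CellPathfinder machine-learning gating assigned cells to Hoechst high-intensity objects or normal cells, normal cells to healthy, pyknosed or fragmented nuclei, and pyknosed cells to mitotic or apoptotic. Tubulin, mitochondrial-mass and membrane-permeability phenotypes are per cents of healthy-nucleus cells.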",
  "key": {"[1]": {"settings": "12 h, 10 µM, compound concentration 10 uM"}, "[2]": {"settings": "24 h, 10 µM, compound concentration 10 uM"}, "[3]": {"settings": "48 h, 10 µM, compound concentration 10 uM"}, "[4]": {"settings": "12 h, 1 µM, compound concentration 1 uM"}, "[5]": {"settings": "24 h, 1 µM, compound concentration 1 uM"}, "[6]": {"settings": "48 h, 1 µM, compound concentration 1 uM"}},
  "note": "“And” between values parts separate entries of the source, which are not always exact repeats. Equal values may be shown once.",
  "data": [
    {"smiles": "CN[C@@H]1C[C@H]2O[C@@](C)([C@@H]1OC)n1c3ccccc3c3c4c(c5c6ccccc6n2c5c31)C(=O)NC4", "note": "[STAUROSPORINE]", "values": [
      {"measurement": "Population Apoptotic (%)", "setting": "[1]", "result": "56% and 55% and 68% and 63%"},
      {"measurement": "Population Fragmented Nuclei (%)", "setting": "[1]", "result": "20% and 14% and 21%"},
      {"measurement": "Population Healthy Nuclei (%)", "setting": "[1]", "result": "37% and 34% and 23% and 29%"},
      {"measurement": "Population Hoechst High Intensity Objects (%)", "setting": "[1]", "result": "7% and 8% and 5%"},
      {"measurement": "Population Membrane Permeable-Phenotype (%)", "setting": "[1]", "result": "11% and 12% and 7%"},
      {"measurement": "Population Mitochondria Different-Phenotype (%)", "setting": "[1]", "result": "46% and 52% and 60% and 51%"},
      {"measurement": "Population Mitotic Cells (%)", "setting": "[1]", "result": "43% and 44% and 31% and 36%"},
      {"measurement": "Population Normal (%)", "setting": "[1]", "result": "92% and 91% and 94%"},
      {"measurement": "Population Pyknosed Nuclei (%)", "setting": "[1]", "result": "41% and 51% and 55% and 50%"},
      {"measurement": "Population Tubulin-Different-Phenotype (%)", "setting": "[1]", "result": "72% and 77% and 76%"},
      {"measurement": "Population Apoptotic (%)", "setting": "[2]", "result": "85% and 83% and 86%"},
      {"measurement": "Population Fragmented Nuclei (%)", "setting": "[2]", "result": "16% and 13%"},
      {"measurement": "Population Healthy Nuclei (%)", "setting": "[2]", "result": "17% and 22% and 23% and 18%"},
      {"measurement": "Population Hoechst High Intensity Objects (%)", "setting": "[2]", "result": "12% and 8% and 10% and 7%"},
      {"measurement": "Population Membrane Permeable-Phenotype (%)", "setting": "[2]", "result": "10% and 7% and 6%"},
      {"measurement": "Population Mitochondria Different-Phenotype (%)", "setting": "[2]", "result": "45% and 63% and 62%"},
      {"measurement": "Population Mitotic Cells (%)", "setting": "[2]", "result": "14% and 16% and 13%"},
      {"measurement": "Population Normal (%)", "setting": "[2]", "result": "87% and 91% and 89% and 92%"},
      {"measurement": "Population Pyknosed Nuclei (%)", "setting": "[2]", "result": "66% and 64% and 63% and 65%"},
      {"measurement": "Population Tubulin-Different-Phenotype (%)", "setting": "[2]", "result": "58% and 59% and 76% and 79%"},
      {"measurement": "Population Apoptotic (%)", "setting": "[3]", "result": "90% and 89% and 87% and 81%"},
      {"measurement": "Population Fragmented Nuclei (%)", "setting": "[3]", "result": "13% and 11% and 10%"},
      {"measurement": "Population Healthy Nuclei (%)", "setting": "[3]", "result": "23% and 17% and 22% and 20%"},
      {"measurement": "Population Hoechst High Intensity Objects (%)", "setting": "[3]", "result": "14% and 9% and 11%"},
      {"measurement": "Population Membrane Permeable-Phenotype (%)", "setting": "[3]", "result": "11% and 6% and 5%"},
      {"measurement": "Population Mitochondria Different-Phenotype (%)", "setting": "[3]", "result": "47% and 62% and 64% and 65%"},
      {"measurement": "Population Mitotic Cells (%)", "setting": "[3]", "result": "9% and 10% and 12% and 18%"},
      {"measurement": "Population Normal (%)", "setting": "[3]", "result": "85% and 90% and 88%"},
      {"measurement": "Population Pyknosed Nuclei (%)", "setting": "[3]", "result": "63% and 71% and 66%"},
      {"measurement": "Population Tubulin-Different-Phenotype (%)", "setting": "[3]", "result": "59% and 72% and 68% and 75%"}
    ]},
    {"smiles": "Cc1ccc2c(c1CCC(=O)O)CC[C@@H](NS(=O)(=O)c1ccc(Cl)cc1)C2", "note": "[TERUTROBAN]", "values": [
      {"measurement": "Population Apoptotic (%)", "setting": "[4]", "result": "59% and 56%"},
      {"measurement": "Population Fragmented Nuclei (%)", "setting": "[4]", "result": "2% and 4%"},
      {"measurement": "Population Healthy Nuclei (%)", "setting": "[4]", "result": 81, "unit": "%"},
      {"measurement": "Population Hoechst High Intensity Objects (%)", "setting": "[4]", "result": 7, "unit": "%"},
      {"measurement": "Population Membrane Permeable-Phenotype (%)", "setting": "[4]", "result": "3% and 2%"},
      {"measurement": "Population Mitochondria Different-Phenotype (%)", "setting": "[4]", "result": "20% and 14%"},
      {"measurement": "Population Mitotic Cells (%)", "setting": "[4]", "result": "40% and 43%"},
      {"measurement": "Population Normal (%)", "setting": "[4]", "result": 92, "unit": "%"},
      {"measurement": "Population Pyknosed Nuclei (%)", "setting": "[4]", "result": "15% and 14%"},
      {"measurement": "Population Tubulin-Different-Phenotype (%)", "setting": "[4]", "result": 47, "unit": "%"},
      {"measurement": "Total Cell Count", "setting": "[4]", "result": "534 and 671"},
      {"measurement": "Population Apoptotic (%)", "setting": "[1]", "result": "55% and 71%"},
      {"measurement": "Population Fragmented Nuclei (%)", "setting": "[1]", "result": "5% and 3%"},
      {"measurement": "Population Healthy Nuclei (%)", "setting": "[1]", "result": "77% and 81%"},
      {"measurement": "Population Hoechst High Intensity Objects (%)", "setting": "[1]", "result": 8, "unit": "%"},
      {"measurement": "Population Membrane Permeable-Phenotype (%)", "setting": "[1]", "result": "4% and 1%"},
      {"measurement": "Population Mitochondria Different-Phenotype (%)", "setting": "[1]", "result": "24% and 20%"},
      {"measurement": "Population Mitotic Cells (%)", "setting": "[1]", "result": "44% and 28%"},
      {"measurement": "Population Normal (%)", "setting": "[1]", "result": 91, "unit": "%"},
      {"measurement": "Population Pyknosed Nuclei (%)", "setting": "[1]", "result": "17% and 15%"},
      {"measurement": "Population Tubulin-Different-Phenotype (%)", "setting": "[1]", "result": "70% and 50%"},
      {"measurement": "Total Cell Count", "setting": "[1]", "result": "599 and 487"},
      {"measurement": "Population Apoptotic (%)", "setting": "[5]", "result": "65% and 40%"},
      {"measurement": "Population Fragmented Nuclei (%)", "setting": "[5]", "result": "7% and 6%"},
      {"measurement": "Population Healthy Nuclei (%)", "setting": "[5]", "result": "81% and 86%"},
      {"measurement": "Population Hoechst High Intensity Objects (%)", "setting": "[5]", "result": "6% and 9%"},
      {"measurement": "Population Membrane Permeable-Phenotype (%)", "setting": "[5]", "result": 3, "unit": "%"},
      {"measurement": "Population Mitochondria Different-Phenotype (%)", "setting": "[5]", "result": "6% and 5%"},
      {"measurement": "Population Mitotic Cells (%)", "setting": "[5]", "result": "35% and 59%"},
      {"measurement": "Population Normal (%)", "setting": "[5]", "result": "93% and 90%"},
      {"measurement": "Population Pyknosed Nuclei (%)", "setting": "[5]", "result": "10% and 6%"},
      {"measurement": "Population Tubulin-Different-Phenotype (%)", "setting": "[5]", "result": "30% and 25%"},
      {"measurement": "Total Cell Count", "setting": "[5]", "result": "837 and 1016"},
      {"measurement": "Population Apoptotic (%)", "setting": "[2]", "result": "58% and 52%"},
      {"measurement": "Population Fragmented Nuclei (%)", "setting": "[2]", "result": "9% and 6%"},
      {"measurement": "Population Healthy Nuclei (%)", "setting": "[2]", "result": "79% and 84%"},
      {"measurement": "Population Hoechst High Intensity Objects (%)", "setting": "[2]", "result": "8% and 9%"},
      {"measurement": "Population Membrane Permeable-Phenotype (%)", "setting": "[2]", "result": "2% and 3%"},
      {"measurement": "Population Mitochondria Different-Phenotype (%)", "setting": "[2]", "result": "9% and 7%"},
      {"measurement": "Population Mitotic Cells (%)", "setting": "[2]", "result": "41% and 47%"},
      {"measurement": "Population Normal (%)", "setting": "[2]", "result": "91% and 90%"},
      {"measurement": "Population Pyknosed Nuclei (%)", "setting": "[2]", "result": "11% and 9%"},
      {"measurement": "Population Tubulin-Different-Phenotype (%)", "setting": "[2]", "result": "44% and 35%"},
      {"measurement": "Total Cell Count", "setting": "[2]", "result": "911 and 714"},
      {"measurement": "Population Apoptotic (%)", "setting": "[6]", "result": 11, "unit": "%"},
      {"measurement": "Population Fragmented Nuclei (%)", "setting": "[6]", "result": "12% and 9%"},
      {"measurement": "Population Healthy Nuclei (%)", "setting": "[6]", "result": "82% and 86%"},
      {"measurement": "Population Hoechst High Intensity Objects (%)", "setting": "[6]", "result": "7% and 9%"},
      {"measurement": "Population Membrane Permeable-Phenotype (%)", "setting": "[6]", "result": "4% and 7%"},
      {"measurement": "Population Mitochondria Different-Phenotype (%)", "setting": "[6]", "result": "0% and 1%"},
      {"measurement": "Population Mitotic Cells (%)", "setting": "[6]", "result": 88, "unit": "%"},
      {"measurement": "Population Normal (%)", "setting": "[6]", "result": "92% and 90%"},
      {"measurement": "Population Pyknosed Nuclei (%)", "setting": "[6]", "result": "4% and 3%"},
      {"measurement": "Population Tubulin-Different-Phenotype (%)", "setting": "[6]", "result": "12% and 11%"},
      {"measurement": "Total Cell Count", "setting": "[6]", "result": "2114 and 2407"},
      {"measurement": "Population Apoptotic (%)", "setting": "[3]", "result": "26% and 21%"},
      {"measurement": "Population Fragmented Nuclei (%)", "setting": "[3]", "result": "14% and 10%"},
      {"measurement": "Population Healthy Nuclei (%)", "setting": "[3]", "result": "80% and 86%"},
      {"measurement": "Population Hoechst High Intensity Objects (%)", "setting": "[3]", "result": "9% and 8%"},
      {"measurement": "Population Membrane Permeable-Phenotype (%)", "setting": "[3]", "result": "6% and 5%"},
      {"measurement": "Population Mitochondria Different-Phenotype (%)", "setting": "[3]", "result": 1, "unit": "%"},
      {"measurement": "Population Mitotic Cells (%)", "setting": "[3]", "result": "73% and 78%"},
      {"measurement": "Population Normal (%)", "setting": "[3]", "result": "90% and 91%"},
      {"measurement": "Population Pyknosed Nuclei (%)", "setting": "[3]", "result": "5% and 3%"},
      {"measurement": "Population Tubulin-Different-Phenotype (%)", "setting": "[3]", "result": "20% and 15%"},
      {"measurement": "Total Cell Count", "setting": "[3]", "result": "1958 and 1618"}
    ]}
  ]
}
